From ChEMBL document CHEMBL1133479 (J Med Chem, 2000)

Columns and labels:
[1] = biological target: T1, Melatonin receptor type 1B (Homo sapiens, UniProt P49286); assay: Binding affinity for melatonin receptor type 1B, expressed in HEK293 cells (2-[125I]iodomelatonin is used as radioligand); format: cell-based
T1 sequence (P49286 whole entry): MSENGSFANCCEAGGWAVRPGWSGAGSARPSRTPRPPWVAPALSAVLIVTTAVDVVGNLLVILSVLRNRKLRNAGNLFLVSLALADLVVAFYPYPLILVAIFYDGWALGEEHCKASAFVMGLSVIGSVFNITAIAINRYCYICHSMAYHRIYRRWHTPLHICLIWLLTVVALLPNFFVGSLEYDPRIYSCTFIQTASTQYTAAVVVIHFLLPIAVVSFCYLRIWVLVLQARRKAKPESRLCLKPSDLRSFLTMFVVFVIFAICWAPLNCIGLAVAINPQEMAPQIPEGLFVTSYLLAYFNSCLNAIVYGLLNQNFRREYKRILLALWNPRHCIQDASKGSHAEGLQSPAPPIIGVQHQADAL

[2] = biological target: Melatonin receptor type 1A (Homo sapiens, UniProt P48039); assay: Binding affinity for human melatonin receptor type 1A, expressed in HEK293 cells (2-[125I]iodomelatonin is used as radioligand); format: cell-based
Melatonin receptor = Melatonin receptor (Gallus gallus, UniProt P49288+P51050+P49285); assay: Binding affinity is evaluated for chicken brain melatonin receptor using 2-[125I]iodomelatonin as radioligand
[3] = Percentage of maximum effect observed with regard to that of melatonin (100%); format: functional
Summary of the method: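 Tadpole skin-lightening assay (melanophore index, 5 concentrations, 15 min exposure).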

[4] = Melanophore aggregation of the dermal melanocytes of Xenopus laevis tadpoles; format: functional
[5] = Melanophore aggregation of the dermal melanocytes of Xenopus laevis tadpoles with regard to melatonin (=1); format: functional
[6] = compound is evaluated for melanophore aggregation of the dermal melanocytes of Xenopus laevis tadpoles with regard to melatonin (=1); format: functional

Melatonin receptor type 1A, sequence (P48039 whole entry): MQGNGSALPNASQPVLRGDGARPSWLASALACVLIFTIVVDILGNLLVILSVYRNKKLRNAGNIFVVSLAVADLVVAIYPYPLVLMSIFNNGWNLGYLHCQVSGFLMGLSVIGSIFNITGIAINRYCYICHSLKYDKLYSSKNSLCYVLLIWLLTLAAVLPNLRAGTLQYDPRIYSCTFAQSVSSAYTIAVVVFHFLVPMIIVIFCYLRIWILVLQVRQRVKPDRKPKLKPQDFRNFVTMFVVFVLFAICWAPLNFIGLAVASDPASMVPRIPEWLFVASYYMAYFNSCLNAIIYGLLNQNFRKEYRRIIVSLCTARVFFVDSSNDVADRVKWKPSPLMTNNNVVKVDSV

| SMILES | Ki [1] | Ki [2] | Ki (Melatonin receptor) | Effect [3] | EC50 [4] | Potency [5] | Potency [6] |
| --- | --- | --- | --- | --- | --- | --- | --- |
| CCC(=O)NCC1CCc2c(OC)ccc3cccc1c23 (configuration not stated) | 0.13 nM | 0.19 nM | 0.7 nM |  |  |  |  |
| COc1ccc2cccc3c2c1CCC3CNC(=O)C1CC1 (configuration not stated) | 0.79 nM | 0.95 nM | 4.6 nM |  |  |  |  |
| CC(=O)NCCC1Cc2cccc3cccc1c23 (configuration not stated) | 3.83 nM | 6.5 nM | 123.3 nM | < 50% | > 1000 nM |  |  |
| CCCC(=O)NCC1CCc2cccc3ccc(OC)c1c23 (configuration not stated) | 0.069 nM | 0.008 nM | 0.02 nM |  | 0.08 nM | 84.8 |  |
| CCC(=O)NCCC1CCc2c(OC)ccc3ccc(OC)c1c23 (configuration not stated) | 0.55 nM | 0.07 nM | 0.8 nM |  |  |  |  |
| COc1ccc2cccc3c2c1C(CCNC(C)=O)C3 (configuration not stated) | 0.59 nM | 0.41 nM | 2.7 nM | 50% | > 1000 nM |  |  |
| CC(=O)NCC1CCc2cccc3cccc1c23 (configuration not stated) | 0.22 nM | 1.2 nM | 5.5 nM |  |  |  |  |
| CCCC(=O)NCC1CCc2c(OC)ccc3cccc1c23 (stereo in doubt; 13c (+)) | 4.07 nM | 2.9 nM | 21.7 nM |  |  |  |  |
| CCCC(=O)NCC1Cc2cccc3ccc(OC)c1c23 (single isomer, unassigned; (+)) | 7.4 nM | 3.9 nM | 4.3 nM |  |  |  |  |
| CCC(=O)NCCC1Cc2cccc3ccc(OC)c1c23 (configuration not stated) | 0.24 nM | 0.22 nM | 4.75 nM |  |  |  |  |
| CCCC(=O)NCC1CCc2c(OC)ccc3cccc1c23 (stereo in doubt; 13c) | 0.11 nM | 0.45 nM | 0.36 nM |  | 1.61 nM |  | 13.3 |
| CCCC(=O)NCC1Cc2cccc3ccc(OC)c1c23 (stereo in doubt; 20c) | 0.35 nM | 0.37 nM | 0.16 nM |  | 0.46 nM | 14.7 |  |
| CCC(=O)NCC1Cc2cccc3ccc(OC)c1c23 (configuration not stated) | 0.085 nM | 0.1 nM | 0.9 nM |  |  |  |  |
| CCC(=O)NCCC1Cc2cccc3cccc1c23 (configuration not stated) | 1.86 nM | 4.34 nM | 101.8 nM |  |  |  |  |
| CCCC(=O)NCCC1CCc2cccc3ccc(OC)c1c23 (configuration not stated) |  |  | 0.43 nM |  |  |  |  |
| CCC(=O)NCC1Cc2cccc3cccc1c23 (configuration not stated) | 0.22 nM | 2.65 nM | 14.3 nM |  |  |  |  |
| COc1ccc2cccc3c2c1C(CNC(C)=O)CC3 (configuration not stated) | 0.094 nM | 0.01 nM | 0.04 nM |  | 0.1 nM | 67.9 |  |
| CCCC(=O)NCC1CCc2c(OC)ccc3ccc(OC)c1c23 (stereo in doubt; 15c) | 0.1 nM | 0.016 nM | 0.07 nM |  | 0.004 nM | 1697 |  |
| COc1ccc2ccc(OC)c3c2c1CCC3CCNC(=O)C1CC1 (configuration not stated) | 1.59 nM | 0.66 nM | 11.2 nM |  |  |  |  |
| CCCC(=O)NCC1CCc2c(OC)ccc3cccc1c23 (single isomer, unassigned; (-)) | 0.068 nM | 0.11 nM | 0.8 nM |  |  |  |  |
| COc1ccc2cccc3c2c1CCC3CNC(C)=O (configuration not stated) | 0.41 nM | 0.8 nM | 0.9 nM |  | 57.8 nM | 0.11 |  |
| O=C(NCC1Cc2cccc3cccc1c23)C1CC1 (configuration not stated) | 0.57 nM | 1.06 nM | 40.5 nM |  |  |  |  |
| CC(=O)NCC1Cc2cccc3cccc1c23 (configuration not stated) | 0.51 nM | 4.24 nM | 36.1 nM | < 50% | > 1000 nM |  |  |

| SMILES | Ki [1] | Ki [2] | Ki (Melatonin receptor) | Effect [3] | EC50 [4] | Potency [5] | Potency [6] |
| --- | --- | --- | --- | --- | --- | --- | --- |
| COc1ccc2cccc3c2c1C(CNC(C)=O)C3 (configuration not stated) | 0.12 nM | 0.12 nM | 2.95 nM |  | 5.08 nM | 1.33 |  |
| CCCC(=O)NCC1Cc2cccc3ccc(OC)c1c23 (single isomer, unassigned; (-)) | 0.034 nM | 0.03 nM | 0.15 nM |  |  |  |  |
| CCC(=O)NCC1CCc2c(OC)ccc3ccc(OC)c1c23 (configuration not stated) | 0.153 nM | 0.012 nM | 0.011 nM |  |  |  |  |
| CCCC(=O)NCCC1CCc2c(OC)ccc3cccc1c23 (configuration not stated) |  |  | 28.1 nM |  |  |  |  |
| CCCC(=O)NCC1CCc2c(OC)ccc3ccc(OC)c1c23 (single isomer, unassigned; (-)) |  |  | 0.034 nM |  |  |  |  |
| CCCC(=O)NCCC1CCc2c(OC)ccc3ccc(OC)c1c23 (configuration not stated) | 0.19 nM | 0.057 nM | 0.14 nM |  | 0.18 nM | 37.7 |  |
| COc1ccc2cccc3c2c1C(CCNC(C)=O)CC3 (configuration not stated) | 0.39 nM | 0.1 nM | 24.4 nM |  | 428 nM | 0.007 |  |
| COc1ccc2ccc(OC)c3c2c1CCC3CCNC(C)=O (configuration not stated) | 0.55 nM | 0.2 nM | 3.6 nM |  | 2.65 nM | 2.5 |  |
| COc1ccc2ccc(OC)c3c2c1CCC3CNC(=O)C1CC1 (configuration not stated) | 0.26 nM | 0.026 nM | 0.13 nM |  |  |  |  |
| CCCC(=O)NCCC1Cc2cccc3cccc1c23 (configuration not stated) | 1.86 nM | 6.41 nM | 73.7 nM |  |  |  |  |
| CCCC(=O)NCC1CCc2c(OC)ccc3ccc(OC)c1c23 (single isomer, unassigned; (+)) |  |  | 0.31 nM |  |  |  |  |
| CCC(=O)NCCC1CCc2c(OC)ccc3cccc1c23 (configuration not stated) | 4.03 nM | 2.08 nM | 31.7 nM |  |  |  |  |
| CCCC(=O)NCCC1Cc2cccc3ccc(OC)c1c23 (configuration not stated) | 0.34 nM | 0.37 nM | 2.4 nM |  |  |  |  |
| O=C(NCCC1Cc2cccc3cccc1c23)C1CC1 (configuration not stated) | 16.2 nM | 6.48 nM | 399 nM |  |  |  |  |
| CCCC(=O)NCC1Cc2cccc3cccc1c23 (configuration not stated) | 0.093 nM | 0.79 nM | 4.3 nM | < 50% | 26 nM |  |  |
| COc1ccc2cccc3c2c1C(CCNC(=O)C1CC1)C3 (configuration not stated) | 41.8 nM | 10 nM | 97.1 nM |  |  |  |  |
| COc1ccc2cccc3c2c1CCC3CCNC(=O)C1CC1 (configuration not stated) | 13.2 nM | 1.89 nM | 43.4 nM |  |  |  |  |
| COc1ccc2cccc(CCNC(C)=O)c2c1 [AGOMELATINE] |  |  |  |  | 0.53 nM | 0.8 |  |
| COc1ccc2cccc3c2c1CCC3CCNC(C)=O (configuration not stated) | 11.8 nM | 8.9 nM | 145 nM | 50% | > 1000 nM |  |  |
| COc1ccc2cccc3c2c1C(CNC(=O)C1CC1)C3 (configuration not stated) | 0.31 nM | 1.32 nM | 3.8 nM |  |  |  |  |
| CCCC(=O)NCC1CCc2cccc3cccc1c23 (configuration not stated) | 0.18 nM |  | 3.2 nM |  |  |  |  |
| COc1ccc2ccc(OC)c3c2c1CCC3CNC(C)=O (configuration not stated) | 0.145 nM | 0.015 nM | 0.054 nM |  | 0.025 nM | 271.6 |  |
